Results taken from ChEMBL document CHEMBL3297737, “Discovery of the first potent and orally available agonist of the orphan G-protein-coupled receptor 52” (J Med Chem, 2014).
Active and inactive are the calls of the source. The calls are words filed in the database; no cut-off is given here.

Key:
[1] = target: T1, G-protein coupled receptor 52 (Homo sapiens, UniProt Q9Y2T5); experiment: Agonist activity at human GPR52 expressed in CHO cells assessed as cAMP production after 30 mins by Alphascreen assay; type: functional, cell-based
[2] = target: T1, G-protein coupled receptor 52; experiment: Agonist activity at human GPR52 expressed in CHO cells assessed as cAMP production after 30 mins by Alphascreen assay relative to N-(2-Hydroxyethyl)-3-{2-[3-(trifluoromethyl)benzyl]-1-benzofuran-4-yl}benzamide; type: functional, cell-based
[3] = target: T1, G-protein coupled receptor 52; experiment: Agonist activity at human GPR52 expressed in CHO cells assessed as cAMP production at 10 uM after 30 mins by Alphascreen assay; type: functional, cell-based
Mus musculus [4] = experiment: Toxicity in ICR mouse assessed as extrapyramidal side effects at 100 mg/kg, po after 1 to 2 hrs; type: organism-based; parameters: dose 100 mg/kg, route oral; conditions: in vivo
Procedure, shortened: (§1)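 Male ICR mice, 6–7 weeks old, dosed orally (10–100 mg/kg). Tested 1 and 2 h post-dose by placing forepaws on a steel bar, hind legs on the surface. Time holding immobile posture recorded, capped at 30 s. Three trials averaged per mouse. n = 6 per group. Williams test versus vehicle.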

[5] = Oral bioavailability in mouse at 1 mg/kg administered via cassette dosing; type: ADME, organism-based; conditions: in vivo
Procedure, shortened: (§2)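 Mouse cassette dosing at 0.1 mg/kg iv and 1 mg/kg po. Plasma Cmax, AUC0–8h and oral bioavailability determined.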

Mus musculus [6] = experiment: Antipsychotic activity against methamphetamine-induced hyperlocomotion in ICR mouse at 3 mg/kg, po administered 60 mins prior to methamphetamine challenge measured 150 mins post compound challenge; type: functional, organism-based; parameters: dose 3 mg/kg
Procedure, shortened: (§3)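 Male ICR mice, 7–8 weeks old, each in its own cage. Locomotor activity monitored. Compound given orally (1–30 mg/kg) after 60 min habituation. Methamphetamine 2 mg/kg sc injected 60 min later. Activity counts recorded for 150 min after compound dosing. n = 6–7 per group. Williams test versus vehicle + methamphetamine.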

Homo sapiens [7] = organism: Homo sapiens; experiment: Agonist activity at AMPA receptor (unknown origin)
Mus musculus [8] = experiment: Antipsychotic activity against methamphetamine-induced hyperlocomotion in po dosed ICR mouse administered 60 mins prior to methamphetamine challenge measured 150 mins post compound challenge; type: functional, organism-based; procedure, shortened: as §3
[9] = Cmax in mouse at 1 mg/kg, po administered via cassette dosing; type: ADME, organism-based; parameters: dose 1 mg/kg, route oral; conditions: in vivo; procedure, shortened: as §2
[10] = target: D(1A) dopamine receptor (Homo sapiens) (UniProt P21728); experiment: Agonist activity at dopamine D1 receptor (unknown origin)
Homo sapiens [11] = organism: Homo sapiens; experiment: Agonist activity at 5HT2 receptor (unknown origin)
Mus musculus [12] = experiment: Toxicity in ICR mouse assessed as cataleptogenic effect at 100 mg/kg, po after 1 to 2 hrs; type: organism-based; parameters: dose 100 mg/kg, route oral; conditions: in vivo; procedure, shortened: as §1
[13] = target: Glutamate [NMDA] receptor (Homo sapiens) (UniProt Q05586+Q12879+Q13224+O15399+O60391+Q14957+Q8TCU5); experiment: Agonist activity at NMDA receptor (unknown origin)
[14] = Ratio of AUC from brain to plasma in mouse at 30 mg/kg, po; type: ADME, organism-based; parameters: dose 30 mg/kg, route oral; conditions: read-out: Ratio AUC
Procedure, shortened: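 Brain/plasma AUC ratio determined in mice after oral administration of 30 mg/kg.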

[15] = AUC (0 to 8 hrs) in mouse at 1 mg/kg, po administered via cassette dosing; type: ADME, organism-based; parameters: time < 8 hr, dose 1 mg/kg, route oral; conditions: plasma; procedure, shortened: as §2
[16] = target: D(1A) dopamine receptor (Homo sapiens) (UniProt P21728); experiment: Agonist activity at human dopamine D1 receptor expressed in CHO cells; type: cell-based
Procedure, shortened: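 cAMP production measured in CHO cells expressing human dopamine D1 receptor (DRD1). Mean ± SD, n = 4.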

[17] = target: D(2) dopamine receptor (Homo sapiens) (UniProt P14416); experiment: Agonist activity at dopamine D2 receptor (unknown origin)
[18] = target: T1, G-protein coupled receptor 52; experiment: Agonist activity at GPR52 (unknown origin) relative to control
[19] = target: T1, G-protein coupled receptor 52; experiment: Agonist activity at GPR52 (unknown origin)

T1 sequence (Q9Y2T5 whole entry): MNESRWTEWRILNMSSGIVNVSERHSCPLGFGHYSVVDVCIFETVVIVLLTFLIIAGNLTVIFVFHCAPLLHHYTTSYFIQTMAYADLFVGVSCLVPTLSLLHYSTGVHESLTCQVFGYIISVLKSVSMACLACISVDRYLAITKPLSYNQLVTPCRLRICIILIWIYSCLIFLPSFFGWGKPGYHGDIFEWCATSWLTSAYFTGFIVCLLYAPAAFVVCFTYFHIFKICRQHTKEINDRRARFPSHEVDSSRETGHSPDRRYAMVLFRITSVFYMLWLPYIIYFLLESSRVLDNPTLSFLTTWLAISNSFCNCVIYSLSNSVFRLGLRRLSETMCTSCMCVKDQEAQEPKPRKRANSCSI
Sequence of D(1A) dopamine receptor (Homo sapiens) (P21728 whole entry): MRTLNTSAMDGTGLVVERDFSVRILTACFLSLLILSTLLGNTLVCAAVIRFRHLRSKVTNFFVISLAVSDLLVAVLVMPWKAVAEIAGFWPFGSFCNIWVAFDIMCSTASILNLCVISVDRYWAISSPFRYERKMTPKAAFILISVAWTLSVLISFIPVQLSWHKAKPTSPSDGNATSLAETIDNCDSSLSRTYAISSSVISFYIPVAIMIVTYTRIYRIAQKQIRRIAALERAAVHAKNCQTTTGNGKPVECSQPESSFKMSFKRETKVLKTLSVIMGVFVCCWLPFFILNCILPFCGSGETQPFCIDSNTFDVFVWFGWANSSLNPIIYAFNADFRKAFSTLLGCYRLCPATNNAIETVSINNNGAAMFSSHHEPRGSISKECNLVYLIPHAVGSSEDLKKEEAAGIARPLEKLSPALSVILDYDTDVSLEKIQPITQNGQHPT
Sequence of D(2) dopamine receptor (Homo sapiens) (P14416 whole entry): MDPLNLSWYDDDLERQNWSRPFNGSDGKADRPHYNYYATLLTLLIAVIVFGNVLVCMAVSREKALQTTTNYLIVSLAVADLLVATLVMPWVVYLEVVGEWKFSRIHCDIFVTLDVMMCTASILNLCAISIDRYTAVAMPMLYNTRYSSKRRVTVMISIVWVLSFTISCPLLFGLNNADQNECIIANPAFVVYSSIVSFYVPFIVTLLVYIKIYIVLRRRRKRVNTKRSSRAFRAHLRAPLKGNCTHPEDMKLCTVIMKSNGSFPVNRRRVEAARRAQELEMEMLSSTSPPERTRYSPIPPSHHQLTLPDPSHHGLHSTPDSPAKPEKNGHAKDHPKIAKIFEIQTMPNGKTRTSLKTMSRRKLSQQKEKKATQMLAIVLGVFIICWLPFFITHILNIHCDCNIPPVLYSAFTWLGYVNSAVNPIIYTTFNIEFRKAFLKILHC

SMILES | EC50 [1] [nM] | Emax [2] [%] | also measured
O=C(NCCO)c1cccc(-c2cccc3oc(Cc4cccc(C(F)(F)F)c4)cc23)c1 | 28.2 | 85.7 | 
O=C(NCCO)c1cccc(-c2cccc3cc(Cc4cccc(C(F)(F)F)c4)oc23)c1 | 34.7 | 74.8 | 
O=C(NCCO)c1cccc(-c2cccc(OCCc3cccc(C(F)(F)F)c3)n2)c1 |  |  | Emax [18]: 73.1%; EC50 [19]: 646 nM
O=C(NCCO)c1cccc(-c2cccc3cn(Cc4cccc(C(F)(F)F)c4)nc23)c1 | 64.6 | 69.7 | 
O=C(NCCO)c1cccc(-c2cccc3cc(Cc4cccc(C(F)(F)F)c4)sc23)c1 | 37.2 | 79.6 | 
NC(=O)CNC(=O)c1cccc(-c2cccc3cc(Cc4cccc(C(F)(F)F)c4)sc23)c1 | 55 | 102 | 
O=C(NCCO)c1cccc(-c2cccc(OCCc3cc(F)cc(Cl)c3)n2)c1 |  |  | Emax [18]: 79%; EC50 [19]: 347 nM
O=C(NCCO)c1cccc(-c2cccc3c2CC(Cc2cccc(C(F)(F)F)c2)O3)c1 (racemic) | 646 | 45.9 | 
Cc1c(Cc2cccc(C(F)(F)F)c2)oc2cccc(-c3cccc(C(=O)NCCO)c3)c12 | > 10000 |  | Activity [3]: 20%
O=C(NCCO)c1cccc(-c2cccc3nn(Cc4cccc(C(F)(F)F)c4)cc23)c1 | 38.9 | 79.1 | 
O=C(NCCO)c1cccc(-c2cccc3sc(Cc4cccc(C(F)(F)F)c4)cc23)c1 | 38 | 68.6 | 

Second part, led by results:

EC50 [1] [nM] | Emax [2] [%] | SMILES | also measured
209 | 56.1 | O=C(NCCO)c1cccc(-c2cccc3c2OC(Cc2cccc(C(F)(F)F)c2)C3)c1 (racemic) | 
> 10000 |  | COc1ccc(-c2ccnc(NCCc3ccc(OC)c(OC)c3)n2)cc1 | Activity [3]: 33%
29.5 | 79.8 | COCCNC(=O)c1cccc(-c2cccc3cc(Cc4cc(F)cc(Cl)c4)sc23)c1 | Activity (Mus musculus [4]): Non-toxic; bioavailability [5]: 73%; Activity (Mus musculus [6]): Active; Activity (Homo sapiens [7]): inactive; Activity (Mus musculus [8]): Dose-dependent effect; Cmax [9]: 108 ng/mL; Activity [10]: inactive; Activity (Homo sapiens [11]): inactive; Activity (Mus musculus [12]): Non-toxic; Activity [13]: inactive; Kp [14]: 0.94; AUC(0-t) at 8 h [15]: 614 ng·h/mL; Activity [16]: inactive; Activity [17]: inactive
81.3 | 71.5 | Cc1c(Cc2cccc(C(F)(F)F)c2)oc2c(-c3cccc(C(=O)NCCO)c3)cccc12 | 
42.7 | 85 | COCCNC(=O)c1cccc(-c2cccc3cc(Cc4cccc(C(F)(F)F)c4)sc23)c1 | 
83.2 | 107 | NC(=O)CNC(=O)c1cccc(-c2ccc(F)c3cc(Cc4cccc(C(F)(F)F)c4)sc23)c1 | 
